Reference: ChEMBL document CHEMBL4014345, “Development of Selective Clk1 and -4 Inhibitors for Cellular Depletion of Cancer-Relevant Proteins” (J Med Chem, 2017)
The source made the active and inactive calls. The rule behind the calls is not given here.

Assays:
[1] = biological target: T1, Dual specificity tyrosine-phosphorylation-regulated kinase 1A (Homo sapiens, UniProt Q13627); assay: Inhibition of N-terminal His6-tagged recombinant human Dyrk1A expressed in Escherichia coli BL21 (DE3) using KKISGRLSPIMTEQ-NH2 as substrate after 15 mins in presence of [gamma-32]-ATP
[2] = biological target: T2, Dual specificity protein kinase CLK1/CLK4 (Homo sapiens, UniProt Q9HAZ1+P49759); assay: Inhibition of CLK1/4 in human T24 cells assessed as down regulation of EGFR expression at 10 uM after 3 days by Western blot analysis relative to control; format: cell-based
Method in brief: (§1)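 T24 or MDA-MB-231 cells were grown in DMEM to 70% confluency. The medium was replaced with compound diluted in DMEM, and cells were kept 3 days. Total protein was immunoblotted with monoclonal antibodies in 3% BSA/PBS against EGFR, p70S6K α, PARP-1, ERK2, HDAC1, CD44, PCNA and GRP94.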

[3] = biological target: Dual specificity tyrosine-phosphorylation-regulated kinase 1B (Homo sapiens, UniProt Q9Y463); assay: Inhibition of full length recombinant GST-tagged human DYRK1B expressed in baculovirus using KKISGRLSPIMTEQ-NH2 as substrate after 15 mins
Sequence of Dual specificity tyrosine-phosphorylation-regulated kinase 1B (Q9Y463 whole entry): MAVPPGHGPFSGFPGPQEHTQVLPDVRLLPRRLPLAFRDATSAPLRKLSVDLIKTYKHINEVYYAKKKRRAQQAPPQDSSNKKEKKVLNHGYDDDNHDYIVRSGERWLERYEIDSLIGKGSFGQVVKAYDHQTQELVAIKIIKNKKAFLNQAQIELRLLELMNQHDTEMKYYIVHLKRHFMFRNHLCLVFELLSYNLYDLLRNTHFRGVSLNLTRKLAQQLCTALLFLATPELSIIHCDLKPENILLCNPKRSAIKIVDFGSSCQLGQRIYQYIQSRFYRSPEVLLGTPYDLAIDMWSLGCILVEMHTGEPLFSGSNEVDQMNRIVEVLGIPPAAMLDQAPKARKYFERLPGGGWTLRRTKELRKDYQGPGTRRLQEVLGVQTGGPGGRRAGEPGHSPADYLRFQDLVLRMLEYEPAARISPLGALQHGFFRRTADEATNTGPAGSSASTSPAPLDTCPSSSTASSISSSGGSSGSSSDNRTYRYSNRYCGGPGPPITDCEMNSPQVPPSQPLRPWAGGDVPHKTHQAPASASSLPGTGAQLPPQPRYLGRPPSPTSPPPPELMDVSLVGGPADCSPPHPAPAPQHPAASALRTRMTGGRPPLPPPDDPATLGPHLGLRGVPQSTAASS

[4] = biological target: T1, Dual specificity tyrosine-phosphorylation-regulated kinase 1A; assay: Inhibition of N-terminal His6-tagged recombinant human Dyrk1A expressed in Escherichia coli BL21 (DE3) using KKISGRLSPIMTEQ-NH2 as substrate at 1 uM after 15 mins in presence of [gamma-32]-ATP; details: 0.25 h
[5] = biological target: Dual specificity protein kinase CLK2 (Mus musculus) (UniProt O35491); assay: Inhibition of recombinant GST-tagged mouse CLK2 using GRSRSRSRSRSR as substrate at 1 uM after 30 mins in presence of [gamma-32P]-ATP by scintillation counting method
Sequence of Dual specificity protein kinase CLK2 (Mus musculus) (O35491 whole entry, looked up): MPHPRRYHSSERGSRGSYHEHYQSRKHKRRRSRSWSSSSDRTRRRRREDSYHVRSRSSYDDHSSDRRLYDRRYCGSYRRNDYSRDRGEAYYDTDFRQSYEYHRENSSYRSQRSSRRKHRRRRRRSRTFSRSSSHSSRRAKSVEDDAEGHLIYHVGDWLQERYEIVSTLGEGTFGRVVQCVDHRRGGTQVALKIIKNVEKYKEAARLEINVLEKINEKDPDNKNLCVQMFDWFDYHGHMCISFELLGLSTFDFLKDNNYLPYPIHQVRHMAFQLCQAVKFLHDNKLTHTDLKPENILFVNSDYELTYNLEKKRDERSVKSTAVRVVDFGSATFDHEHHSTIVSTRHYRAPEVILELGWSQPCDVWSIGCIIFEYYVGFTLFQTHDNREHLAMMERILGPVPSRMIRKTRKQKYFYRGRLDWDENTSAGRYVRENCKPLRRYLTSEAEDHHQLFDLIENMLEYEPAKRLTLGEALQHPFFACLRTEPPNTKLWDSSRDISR

[6] = biological target: Dual specificity protein kinase CLK2 (Mus musculus, UniProt O35491); assay: Inhibition of recombinant GST-tagged mouse CLK2 using GRSRSRSRSRSR as substrate after 30 mins in presence of [gamma-32P]-ATP by scintillation counting method
Sequence of Dual specificity protein kinase CLK2 (O35491 whole entry): as the sequence (O35491 whole entry, looked up) above

[7] = biological target: Serine/threonine-protein kinase 17A (Homo sapiens) (UniProt Q9UEE5); assay: Inhibition of STK17A (unknown origin) at 1 uM after 15 mins
Sequence of Serine/threonine-protein kinase 17A (Homo sapiens) (Q9UEE5 whole entry): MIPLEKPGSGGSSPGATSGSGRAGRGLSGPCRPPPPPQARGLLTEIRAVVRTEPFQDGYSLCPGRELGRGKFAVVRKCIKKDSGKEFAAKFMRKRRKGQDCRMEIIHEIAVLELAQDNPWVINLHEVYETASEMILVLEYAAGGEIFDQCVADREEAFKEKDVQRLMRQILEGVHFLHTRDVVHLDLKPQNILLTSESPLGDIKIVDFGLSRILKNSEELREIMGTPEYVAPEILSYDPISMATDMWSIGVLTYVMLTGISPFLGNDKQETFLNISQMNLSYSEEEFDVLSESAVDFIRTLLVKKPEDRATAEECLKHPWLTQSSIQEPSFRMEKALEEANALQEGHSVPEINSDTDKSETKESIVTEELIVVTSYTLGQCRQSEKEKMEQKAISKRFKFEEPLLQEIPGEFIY
Method in brief: (§2)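 Tested in a commercial kinase profiling panel at an ATP concentration of 100 μM. Data are the mean of duplicates that differed by less than 7%.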

[8] = biological target: SRSF protein kinase 1 (Homo sapiens) (UniProt Q96SB4); assay: Inhibition of SRPK1 (unknown origin) at 1 uM; method in brief: as §2
Sequence of SRSF protein kinase 1 (Homo sapiens) (Q96SB4 whole entry): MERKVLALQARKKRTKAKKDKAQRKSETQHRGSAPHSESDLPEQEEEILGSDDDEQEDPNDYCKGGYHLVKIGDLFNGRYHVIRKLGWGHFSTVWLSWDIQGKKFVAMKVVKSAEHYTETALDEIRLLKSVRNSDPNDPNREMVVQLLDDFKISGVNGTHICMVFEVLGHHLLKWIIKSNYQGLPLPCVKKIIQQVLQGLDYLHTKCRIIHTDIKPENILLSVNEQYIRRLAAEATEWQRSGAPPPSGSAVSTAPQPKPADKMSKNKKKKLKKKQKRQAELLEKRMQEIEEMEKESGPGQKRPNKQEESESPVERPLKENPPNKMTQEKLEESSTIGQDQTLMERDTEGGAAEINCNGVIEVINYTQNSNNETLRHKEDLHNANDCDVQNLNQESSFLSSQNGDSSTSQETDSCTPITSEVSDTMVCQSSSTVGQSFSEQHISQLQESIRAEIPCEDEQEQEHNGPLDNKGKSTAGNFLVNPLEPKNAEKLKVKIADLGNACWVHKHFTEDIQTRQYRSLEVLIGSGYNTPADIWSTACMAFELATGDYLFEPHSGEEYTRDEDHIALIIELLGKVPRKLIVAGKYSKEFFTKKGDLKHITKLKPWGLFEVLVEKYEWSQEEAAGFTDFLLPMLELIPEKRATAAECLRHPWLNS

[9] = biological target: Myosin light chain kinase 2, skeletal/cardiac muscle (Homo sapiens) (UniProt Q9H1R3); assay: Inhibition of MLCK2 (unknown origin) at 1 uM after 15 mins; method in brief: as §2
Sequence of Myosin light chain kinase 2, skeletal/cardiac muscle (Homo sapiens) (Q9H1R3 whole entry): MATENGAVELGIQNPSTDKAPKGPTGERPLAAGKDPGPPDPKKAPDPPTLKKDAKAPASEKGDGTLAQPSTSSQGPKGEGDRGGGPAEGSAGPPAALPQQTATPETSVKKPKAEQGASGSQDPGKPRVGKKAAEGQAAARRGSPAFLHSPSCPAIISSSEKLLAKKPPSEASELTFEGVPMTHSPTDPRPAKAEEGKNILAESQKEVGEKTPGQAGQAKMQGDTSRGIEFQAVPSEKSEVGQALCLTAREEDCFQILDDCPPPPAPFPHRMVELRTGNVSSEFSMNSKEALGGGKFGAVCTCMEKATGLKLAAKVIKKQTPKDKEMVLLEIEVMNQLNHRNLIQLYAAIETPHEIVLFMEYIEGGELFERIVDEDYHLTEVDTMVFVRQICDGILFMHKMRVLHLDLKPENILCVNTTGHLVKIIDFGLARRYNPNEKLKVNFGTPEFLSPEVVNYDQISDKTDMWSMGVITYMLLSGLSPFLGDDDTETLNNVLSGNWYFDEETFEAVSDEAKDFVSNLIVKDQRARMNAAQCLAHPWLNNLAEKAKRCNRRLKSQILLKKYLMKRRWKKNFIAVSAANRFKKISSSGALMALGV

Homo sapiens = organism: Homo sapiens; assay: Inhibition of recombinant human casein kinase 2 using RRREDEESDDEE as substrate at 1 uM after 30 mins in presence of [gamma-32P]-ATP by scintillation counting method
T-24 [10] = assay: Cytotoxicity against human T24 cells assessed as growth inhibition after 5 days by MTT assay; format: functional; details: T-24, 120 h
Method in brief: (§3)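 They were seeded at 5000 cells per well onto compound or DMSO (0.2% final). Plates were kept 5 days at 37 °C in 5% CO2 with no medium change, then read by MTT.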

T47D = assay: Cytotoxicity against human T47D cells assessed as growth inhibition after 5 days by MTT assay; format: functional; details: 120 h; method in brief: as §3
THP-1 = assay: Cytotoxicity against human THP1 cells assessed as growth inhibition after 5 days by MTT assay; format: functional; details: THP-1, 120 h; method in brief: as §3
[11] = Cytotoxicity against HEK293 cells assessed as growth inhibition; format: cell-based; details: human
Method in brief: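 Cytotoxicity was tested in proliferating HEK293 cells with GI50 as the read-out. Data are the mean of at least two independent experiments.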

[12] = biological target: T2, Dual specificity protein kinase CLK1/CLK4; assay: Inhibition of CLK1/4 in human T24 cells assessed as down regulation of EGFR expression after 3 days by Western blot analysis; format: cell-based; method in brief: as §1
[13] = biological target: T2, Dual specificity protein kinase CLK1/CLK4; assay: Inhibition of CLK1/4 in human T24 cells assessed as down regulation of HDAC1 expression after 3 days by Western blot analysis; format: cell-based; method in brief: as §1
[14] = biological target: T2, Dual specificity protein kinase CLK1/CLK4; assay: Inhibition of CLK1/4 in human MDA-MB-231 cells assessed as down regulation of EGFR expression after 3 days by Western blot analysis; format: cell-based; method in brief: as §1
[15] = biological target: T2, Dual specificity protein kinase CLK1/CLK4; assay: Inhibition of CLK1/4 in human MDA-MB-231 cells assessed as down regulation of S6 kinase expression after 3 days by Western blot analysis; format: cell-based; method in brief: as §1
[16] = biological target: T2, Dual specificity protein kinase CLK1/CLK4; assay: Inhibition of CLK1/4 in human T24 cells assessed as down regulation of EGFR expression at 1.25 uM after 3 days by Western blot analysis relative to control; format: cell-based; method in brief: as §1
[17] = biological target: T2, Dual specificity protein kinase CLK1/CLK4; assay: Inhibition of CLK1/4 in human T24 cells assessed as down regulation of HDAC1 expression at 1.25 uM after 3 days by Western blot analysis relative to control; format: cell-based; method in brief: as §1
[18] = biological target: T2, Dual specificity protein kinase CLK1/CLK4; assay: Inhibition of CLK1/4 in human MDA-MB-231 cells assessed as down regulation of S6 kinase expression at 2.5 uM after 3 days by Western blot analysis relative to control; format: cell-based; method in brief: as §1
T-24 [19] = assay: Down regulation of CD44 expression in human T24 cells at 1.25 to 10 uM after 3 days by Western blot analysis; format: functional, cell-based; method in brief: as §1
T-24 [20] = assay: Down regulation of GRP94 expression in human T24 cells at 1.25 to 10 uM after 3 days by Western blot analysis; format: functional, cell-based; method in brief: as §1
MDA-MB-231 [21] = assay: Down regulation of PARP1 expression in human MDA-MB-231 cells at 2.5 to 20 uM after 3 days by Western blot analysis; format: functional, cell-based; method in brief: as §1
MDA-MB-231 [22] = assay: Down regulation of PCNA expression in human MDA-MB-231 cells at 2.5 to 20 uM after 3 days by Western blot analysis; format: functional, cell-based; method in brief: as §1
MDA-MB-231 [23] = assay: Down regulation of GRP94 expression in human MDA-MB-231 cells at 2.5 to 20 uM after 3 days by Western blot analysis; format: functional, cell-based; method in brief: as §1

With `COc1ccc2sc(C(=O)N(C)Cc3cccc(F)c3)cc2c1` the IC50 [1] was 340 nM, the inhibition [2] was 59.7% and the IC50 [3] was 206 nM. It also gave an inhibition at 1 µM [4] of 72%, an inhibition [5] of 86% and an IC50 [6] of 19.1 nM. The inhibition [7] was 32%, the inhibition [8] was 2% and the inhibition [9] was “inactive”. The inhibition (Homo sapiens) was 1.4%, the GI50 (T-24 [10]) was 600 nM and the GI50 (T47D) was 15300 nM. It also gave a GI50 (THP-1) of 27200 nM, a GI50 [11] of over 30000 nM and an IC50 [12] of 2200 nM. The inhibition [12] was “Dose-dependent effect”, the IC50 [13] was 9500 nM and the inhibition [13] was “Dose-dependent effect”. For the same compound, the IC50 [14] was 4200 nM, the IC50 [15] was over 20000 nM and the inhibition [16] was 48.3%. The inhibition [17] was 13.6%, the inhibition [18] was 12.1% and the Activity (T-24 [19]) was “inactive”. For the same compound, the Activity (T-24 [20]) was “inactive”, the Activity (MDA-MB-231 [21]) was “inactive” and the Activity (MDA-MB-231 [22]) was “inactive”. The Activity (MDA-MB-231 [23]) was “inactive”.
